# Measurements reported in paper PMC6929040 (ACS Synthetic Biology, 2019).
# Entries after “also recorded” stand apart in the source; their conditions may differ.
# Tests used:
# human 5-HTR4b = human 5-HTR4b (Homo sapiens, UniProt Q13639); experiment: Luciferase-based 5-HTR4b assay in yeast; assay type: cell-based; details: for confirmation as 5-HTR4b ligand by dose response curves: 5-HTR4b assay strain vs control strain with blank plasmid in lieu of 5-HTR4b; for natural products library screening result (Z-score normalized to serotonin): 803-member library; for natural products library screening result (Z-score normalized to serotonin) / anti-infection library screening result (Z-score): singlets; for anti-infection library screening result (Z-score): 403-member library
# human 5-HTR4b, sequence (Q13639 whole entry): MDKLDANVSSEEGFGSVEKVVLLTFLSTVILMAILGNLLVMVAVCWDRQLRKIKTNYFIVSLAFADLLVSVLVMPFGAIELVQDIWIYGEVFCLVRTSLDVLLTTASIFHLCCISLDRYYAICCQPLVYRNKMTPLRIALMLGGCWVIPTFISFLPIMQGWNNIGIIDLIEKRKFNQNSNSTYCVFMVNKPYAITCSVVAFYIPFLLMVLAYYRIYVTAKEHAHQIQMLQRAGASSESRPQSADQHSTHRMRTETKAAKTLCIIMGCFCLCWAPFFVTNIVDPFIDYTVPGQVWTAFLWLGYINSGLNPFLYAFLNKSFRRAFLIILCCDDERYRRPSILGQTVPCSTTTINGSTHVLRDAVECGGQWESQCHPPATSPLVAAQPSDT
# [1] = test system: human colon epithelial cells (Caco-2); experiment: Cell migration assay; assay type: cell-based; details: Caco-2, 10 μM, 48 h, vs PBS control
# Procedure, shortened: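 Caco-2 cells grown at 37 °C, 5% CO2 in high-glucose DMEM with 10% FBS and 1% penicillin-streptomycin. Cells at (1–2) × 10^5 cells/mL were seeded into both wells of culture inserts and left overnight to attach. Inserts were then removed and cells washed twice with PBS. […] Imaged at 0, 24 and 48 h, and the cell-free zone was measured.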
# [2] = test system: human colon epithelial cells (Caco-2); experiment: Colon cell wound healing scratch assay; assay type: cell-based; details: Caco-2 scratch assay, 10 μM, 48 h, vs PBS control
# yeast (PPY1808) = experiment: Toxicity assessment in yeast; assay type: cell-based, Saccharomyces cerevisiae; details: yeast incubated 2.5 h, 0, 10 μM, 100 μM
SMILES,confirmation as 5-HTR4b ligand by dose response curves (human 5-HTR4b),natural products library screening result (Z-score normalized to serotonin) (human 5-HTR4b; 10 μM),other results
O=C(O)CCCc1c[nH]c2ccccc12 [3-indolebutyric acid],could not confirm,hits,
"NC(Cc1c[nH]c2ccc(O)cc12)C(=O)O [5-HTP, D/L-5-hydroxytryptophan]",confirmed,hits,
"N[C@@H](Cc1c[nH]c2ccc(O)cc12)C(=O)O [L-5-HTP, L-5-hydroxytryptophan]",,hits,
O=c1cc(-c2ccccc2)oc2cc(O)c(O)c(O)c12 [baicalein],could not confirm,hits,
COc1ccc(-c2oc3c(CC=C(C)C)c(O)cc(O)c3c(=O)c2O[C@@H]2O[C@@H](C)[C@H](O)[C@@H](O)[C@H]2O)cc1 [baohuoside I],could not confirm,hits,
CC1(C)C2CCC1(C)C(O)C2 (centres unmarked) [borneol],could not confirm,,anti-infection library screening result (Z-score) (human 5-HTR4b; 1 μM): hits
CCOc1ccc2nc3cc(N)ccc3c(N)c2c1 [ethacridine],,,cell motility (cell migration) [1]: did not result in a significant increase; anti-infection library screening result (Z-score) (human 5-HTR4b; 10 μM): hits; wound healing [2]: did not result in a significant increase; toxicity to yeast (yeast (PPY1808)): toxic at high concentrations
CC[n+]1c(-c2ccccc2)c2cc(N)ccc2c2ccc(N)cc21 [ethidium bromide],could not confirm,,anti-infection library screening result (Z-score) (human 5-HTR4b; 10 μM): hits
O=c1c(-c2ccc(O)cc2)coc2cc(O[C@@H]3O[C@H](CO)[C@@H](O)[C@H](O)[C@H]3O)cc(O)c12 [genistin],could not confirm,hits,
O=C(CC1NCCCC1O)Cn1cnc2cc(Br)c(Cl)cc2c1=O (centres unmarked) [halofuginone],,hits,cell motility (cell migration) [1]: results only in increased wound healing; wound healing [2]: statistically significant increase in wound healing (P < 0.05); also recorded: statistically significantly different than the PBS control (P < 0.05)
CN(C)CCc1ccc(O)cc1 [hordenine],,hits,cell motility (cell migration) [1]: significantly (P < 0.01) increase cell motility; also recorded: statistically significantly different than the PBS control (P < 0.01); anti-infection library screening result (Z-score) (human 5-HTR4b; 10 μM): hits; wound healing [2]: statistically significant increase in wound healing (P < 0.05); also recorded: statistically significantly different than the PBS control (P < 0.05)
CN[C@@H]1[C@@H](O)[C@@H](O[C@@H]2[C@@H](O)[C@H](O[C@H]3O[C@H](CN)[C@@H](O)[C@H](O)[C@H]3O)[C@@H](N)C[C@H]2NC(=O)[C@@H](O)CN)OC[C@]1(C)O [isepamicin],could not confirm,,anti-infection library screening result (Z-score) (human 5-HTR4b; 1 μM): hits
CCn1cc(C(=O)O)c(=O)c2ccc(C)nc21 [nalidixic acid],could not confirm,hits,
O=c1c2cc(O[C@@H]3O[C@H](CO)[C@@H](O)[C@H](O)[C@H]3O)c(O)cc2oc2cc(O)c([C@@H]3O[C@H](CO)[C@@H](O)[C@H](O)[C@H]3O)c(O)c12 [neomangiferin],could not confirm,hits,
O=C(Nc1ccc(O)cc1)c1ccccc1O [osalmid],could not confirm,,anti-infection library screening result (Z-score) (human 5-HTR4b; 1 μM): hits
Nc1ccc2cc3ccc(N)cc3nc2c1 [proflavine],,,cell motility (cell migration) [1]: did not result in a significant increase; anti-infection library screening result (Z-score) (human 5-HTR4b; 10 μM): hits; wound healing [2]: did not result in a significant increase; toxicity to yeast (yeast (PPY1808)): toxic at high concentrations
Cc1nc(Nc2ccc(F)cc2)nc(N2CCc3ccccc3C2C)c1C (centres unmarked) [revaprazan],,,cell motility (cell migration) [1]: statistically significantly different than the PBS control (P < 0.01); cell motility (cell migration) ([1]; listed as Revaprazan): significantly (P < 0.01) increase cell motility; anti-infection library screening result (Z-score) (human 5-HTR4b; 1 μM): hits; wound healing [2]: statistically significant increase in wound healing (P < 0.05); also recorded: statistically significantly different than the PBS control (P < 0.05); toxicity to yeast (yeast (PPY1808)): toxic at high concentrations
NCCc1c[nH]c2ccc(O)cc12 [serotonin],,hits,"signal increase after activation (human 5-HTR4b; pH = 7, 100 mg/L serotonin, 2 h ligand incubation, 30 min luciferase substrate incubation): 38 fold"
NCCc1c[nH]c2ccccc12 [tryptamine],confirmed,hits,
